In brackets after ≈: the same amount, converted by molar mass.
Experiments:
Type in all cases: functional
Escherichia coli [1] = experiment: Antibacterial activity against wild-type Escherichia coli AG100 harboring IS186 insertion in lon3 gene at 37 degC by Etest method
Escherichia coli [2] = experiment: Antibacterial activity against ompF-deficient Escherichia coli AG100 at 26 degC by Etest method
Escherichia coli [3] = experiment: Antibacterial activity against wild-type Escherichia coli AG100 harboring Tn5 insertion in ycgE gene at 26 degC by Etest method
Escherichia coli [4] = experiment: Antibacterial activity against wild-type Escherichia coli AG100 harboring IS186 insertion in lon3 gene, Tn5 insertion in ycgE gene and plasmid pMPM at 26 degC by Etest method
Escherichia coli [5] = experiment: Antibacterial activity against ompF-deficient Escherichia coli AG100 harboring IS186 insertion in lon3 gene and Tn5 insertion in ycgE gene at 26 degC by Etest method
Escherichia coli [6] = experiment: Antibacterial activity against wild-type Escherichia coli AG100 at 37 degC by Etest method
Escherichia coli [7] = experiment: Antibacterial activity against wild-type Escherichia coli AG100 harboring IS186 insertion in lon3 gene and Tn5 insertion in ycgE gene at 37 degC by Etest method
Escherichia coli [8] = experiment: Antibacterial activity against wild-type Escherichia coli AG100 harboring IS186 insertion in lon3 gene at 26 degC by Etest method
Escherichia coli [9] = experiment: Antibacterial activity against ompF-deficient Escherichia coli AG100 at 37 degC by Etest method
Escherichia coli [10] = experiment: Antibacterial activity against wild-type Escherichia coli AG100 at 26 degC by Etest method
Escherichia coli [11] = experiment: Antibacterial activity against wild-type Escherichia coli AG100 harboring IS186 insertion in lon3 gene, Tn5 insertion in ycgE gene and plasmid pMPM carrying ompF gene at 26 degC by Etest method
Escherichia coli [12] = experiment: Antibacterial activity against ompF-deficient Escherichia coli AG100 harboring IS186 insertion in lon3 gene and Tn5 insertion in ycgE gene at 37 degC by Etest method
Escherichia coli [13] = experiment: Antibacterial activity against wild-type Escherichia coli AG100 harboring marR mutant gene at 26 degC by Etest method
Escherichia coli [14] = experiment: Antibacterial activity against wild-type Escherichia coli AG100 harboring IS186 insertion in lon3 gene and Tn5 insertion in ycgE gene at 26 degC by Etest method
Escherichia coli [15] = experiment: Antibacterial activity against wild-type Escherichia coli AG100 harboring Tn5 insertion in ycgE gene at 37 degC by Etest method
Escherichia coli [16] = experiment: Antibacterial activity against wild-type Escherichia coli AG100 harboring marR mutant gene at 37 degC by Etest method
Escherichia coli [17] = experiment: Antibacterial activity against wild-type Escherichia coli AG100 harboring IS186 insertion in lon3 gene, Tn5 insertion in ycgE gene, plasmid pET21b and pACT7SP at 26 degC by Etest method
Outline: (§1)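 MIC by Etest on LB agar at 26°C for the lon ycgE strain with pACT7Sp plus pET21b or pET21b-ompF; plates contained 100 μg/ml ampicillin, 50 μg/ml spectinomycin and 0.1 mM IPTG to induce OmpF; averages of at least four measurements.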

Escherichia coli [18] = experiment: Antibacterial activity against wild-type Escherichia coli AG100 harboring IS186 insertion in lon3 gene, Tn5 insertion in ycgE gene, plasmid pET21b carrying ompF gene and pACT7SP at 26 degC by Etest method; outline: as §1

CC1(C)S[C@@H]2[C@H](NC(=O)[C@H](N)c3ccccc3)C(=O)N2[C@H]1C(=O)O [AMPICILLIN]
MIC (Escherichia coli [1]): 1 µg/mL (≈ 2.86 µM)
MIC (Escherichia coli [2]): 1.5 µg/mL (≈ 4.29 µM)
MIC (Escherichia coli [3]): 0.75 µg/mL (≈ 2.15 µM)
MIC (Escherichia coli [4]): 2.3 µg/mL (≈ 6.58 µM)
MIC (Escherichia coli [5]): 2.3 µg/mL (≈ 6.58 µM)
MIC (Escherichia coli [6]): 1 µg/mL (≈ 2.86 µM)
MIC (Escherichia coli [7]): 1.7 µg/mL (≈ 4.87 µM)
MIC (Escherichia coli [8]): 0.83 µg/mL (≈ 2.38 µM)
MIC (Escherichia coli [9]): 1.83 µg/mL (≈ 5.24 µM)
MIC (Escherichia coli [10]): 0.75 µg/mL (≈ 2.15 µM)
MIC (Escherichia coli [11]): 1.5 µg/mL (≈ 4.29 µM)
MIC (Escherichia coli [12]): 2.2 µg/mL (≈ 6.3 µM)
MIC (Escherichia coli [13]): 4 µg/mL (≈ 11.4 µM)
MIC (Escherichia coli [14]): 1.8 µg/mL (≈ 5.15 µM)
MIC (Escherichia coli [15]): 1 µg/mL (≈ 2.86 µM)
MIC (Escherichia coli [16]): 3 µg/mL (≈ 8.59 µM)

CO[C@@]1(NC(=O)Cc2cccs2)C(=O)N2C(C(=O)O)=C(COC(N)=O)CS[C@@H]21 [CEFOXITIN]
MIC (Escherichia coli [1]): 1.7 µg/mL (≈ 3.98 µM)
MIC (Escherichia coli [2]): 3 µg/mL (≈ 7.02 µM)
MIC (Escherichia coli [3]): 0.92 µg/mL (≈ 2.15 µM)
MIC (Escherichia coli [4]): 6 µg/mL (≈ 14 µM)
MIC (Escherichia coli [5]): 4.7 µg/mL (≈ 11 µM)
MIC (Escherichia coli [6]): 1.5 µg/mL (≈ 3.51 µM)
MIC (Escherichia coli [7]): 4 µg/mL (≈ 9.36 µM)
MIC (Escherichia coli [8]): 0.92 µg/mL (≈ 2.15 µM)
MIC (Escherichia coli [9]): 3 µg/mL (≈ 7.02 µM)
MIC (Escherichia coli [10]): 0.75 µg/mL (≈ 1.75 µM)
MIC (Escherichia coli [11]): 1 µg/mL (≈ 2.34 µM)
MIC (Escherichia coli [12]): 3 µg/mL (≈ 7.02 µM)
MIC (Escherichia coli [13]): 7.3 µg/mL (≈ 17.1 µM)
MIC (Escherichia coli [14]): 4 µg/mL (≈ 9.36 µM)
MIC (Escherichia coli [15]): 1.7 µg/mL (≈ 3.98 µM)
MIC (Escherichia coli [16]): 6 µg/mL (≈ 14 µM)

CC(=O)OCC1=C(C(=O)O)N2C(=O)[C@@H](NC(=O)Cc3cccs3)[C@H]2SC1 [CEPHALOTHIN]
MIC (Escherichia coli [1]): 2 µg/mL (≈ 5.04 µM)
MIC (Escherichia coli [2]): 4.7 µg/mL (≈ 11.9 µM)
MIC (Escherichia coli [3]): 1.3 µg/mL (≈ 3.28 µM)
MIC (Escherichia coli [4]): 5.3 µg/mL (≈ 13.4 µM)
MIC (Escherichia coli [5]): 6.7 µg/mL (≈ 16.9 µM)
MIC (Escherichia coli [6]): 2 µg/mL (≈ 5.04 µM)
MIC (Escherichia coli [7]): 4.7 µg/mL (≈ 11.9 µM)
MIC (Escherichia coli [8]): 1.2 µg/mL (≈ 3.03 µM)
MIC (Escherichia coli [9]): 4.7 µg/mL (≈ 11.9 µM)
MIC (Escherichia coli [10]): 1 µg/mL (≈ 2.52 µM)
MIC (Escherichia coli [11]): 2 µg/mL (≈ 5.04 µM)
MIC (Escherichia coli [12]): 4.7 µg/mL (≈ 11.9 µM)
MIC (Escherichia coli [13]): 10.7 µg/mL (≈ 27 µM)
MIC (Escherichia coli [14]): 6 µg/mL (≈ 15.1 µM)
MIC (Escherichia coli [15]): 2.3 µg/mL (≈ 5.8 µM)
MIC (Escherichia coli [16]): 9.3 µg/mL (≈ 23.5 µM)

O=C(N[C@H](CO)[C@H](O)c1ccc([N+](=O)[O-])cc1)C(Cl)Cl [CHLORAMPHENICOL]
MIC (Escherichia coli [1]): 4 µg/mL (≈ 12.4 µM)
MIC (Escherichia coli [2]): 6 µg/mL (≈ 18.6 µM)
MIC (Escherichia coli [3]): 4 µg/mL (≈ 12.4 µM)
MIC (Escherichia coli [5]): 13.3 µg/mL (≈ 41.2 µM)
MIC (Escherichia coli [6]): 4 µg/mL (≈ 12.4 µM)
MIC (Escherichia coli [7]): 9.3 µg/mL (≈ 28.8 µM)
MIC (Escherichia coli [8]): 4 µg/mL (≈ 12.4 µM)
MIC (Escherichia coli [9]): 6.7 µg/mL (≈ 20.7 µM)
MIC (Escherichia coli [10]): 4 µg/mL (≈ 12.4 µM)
MIC (Escherichia coli [12]): 10.7 µg/mL (≈ 33.1 µM)
MIC (Escherichia coli [13]): 24 µg/mL (≈ 74.3 µM)
MIC (Escherichia coli [14]): 12 µg/mL (≈ 37.1 µM)
MIC (Escherichia coli [15]): 4 µg/mL (≈ 12.4 µM)
MIC (Escherichia coli [16]): 21 µg/mL (≈ 65 µM)

C[C@H]1c2cccc(O)c2C(=O)C2=C(O)[C@]3(O)C(=O)C(C(N)=O)=C(O)[C@@H](N(C)C)[C@@H]3[C@@H](O)[C@@H]21.O [DOXYCYCLINE]
MIC (Escherichia coli [1]): 1.17 µg/mL
MIC (Escherichia coli [2]): 2 µg/mL
MIC (Escherichia coli [3]): 0.83 µg/mL
MIC (Escherichia coli [5]): 2 µg/mL
MIC (Escherichia coli [6]): 1 µg/mL
MIC (Escherichia coli [7]): 2 µg/mL
MIC (Escherichia coli [8]): 0.75 µg/mL
MIC (Escherichia coli [9]): 2 µg/mL
MIC (Escherichia coli [17]): 2 µg/mL
MIC (Escherichia coli [10]): 0.5 µg/mL
MIC (Escherichia coli [12]): 2 µg/mL
MIC (Escherichia coli [13]): 3.7 µg/mL
MIC (Escherichia coli [14]): 2 µg/mL
MIC (Escherichia coli [15]): 1.17 µg/mL
MIC (Escherichia coli [18]): 0.75 µg/mL
MIC (Escherichia coli [16]): 3.3 µg/mL

CCn1cc(C(=O)O)c(=O)c2ccc(C)nc21 [NALIDIXIC ACID]
MIC (Escherichia coli [1]): 4 µg/mL (≈ 17.2 µM)
MIC (Escherichia coli [2]): 3.3 µg/mL (≈ 14.2 µM)
MIC (Escherichia coli [3]): 3.7 µg/mL (≈ 15.9 µM)
MIC (Escherichia coli [4]): 3 µg/mL (≈ 12.9 µM)
MIC (Escherichia coli [5]): 3.3 µg/mL (≈ 14.2 µM)
MIC (Escherichia coli [6]): 4 µg/mL (≈ 17.2 µM)
MIC (Escherichia coli [7]): 4 µg/mL (≈ 17.2 µM)
MIC (Escherichia coli [8]): 3.7 µg/mL (≈ 15.9 µM)
MIC (Escherichia coli [9]): 4 µg/mL (≈ 17.2 µM)
MIC (Escherichia coli [17]): 3 µg/mL (≈ 12.9 µM)
MIC (Escherichia coli [10]): 4 µg/mL (≈ 17.2 µM)
MIC (Escherichia coli [11]): 3 µg/mL (≈ 12.9 µM)
MIC (Escherichia coli [12]): 4 µg/mL (≈ 17.2 µM)
MIC (Escherichia coli [13]): 6.7 µg/mL (≈ 28.8 µM)
MIC (Escherichia coli [14]): 3.3 µg/mL (≈ 14.2 µM)
MIC (Escherichia coli [15]): 4 µg/mL (≈ 17.2 µM)
MIC (Escherichia coli [18]): 3 µg/mL (≈ 12.9 µM)
MIC (Escherichia coli [16]): 10.7 µg/mL (≈ 46.1 µM)

CN(C)[C@@H]1C(O)=C(C(N)=O)C(=O)[C@@]2(O)C(O)=C3C(=O)c4c(O)cccc4[C@@](C)(O)[C@H]3C[C@@H]12 [TETRACYCLINE]
MIC (Escherichia coli [1]): 1 µg/mL (≈ 2.25 µM)
MIC (Escherichia coli [2]): 2 µg/mL (≈ 4.5 µM)
MIC (Escherichia coli [3]): 0.5 µg/mL (≈ 1.13 µM)
MIC (Escherichia coli [5]): 2 µg/mL (≈ 4.5 µM)
MIC (Escherichia coli [6]): 1 µg/mL (≈ 2.25 µM)
MIC (Escherichia coli [7]): 2 µg/mL (≈ 4.5 µM)
MIC (Escherichia coli [8]): 0.5 µg/mL (≈ 1.13 µM)
MIC (Escherichia coli [9]): 1.83 µg/mL (≈ 4.12 µM)
MIC (Escherichia coli [10]): 0.5 µg/mL (≈ 1.13 µM)
MIC (Escherichia coli [12]): 2 µg/mL (≈ 4.5 µM)
MIC (Escherichia coli [13]): 6 µg/mL (≈ 13.5 µM)
MIC (Escherichia coli [14]): 2 µg/mL (≈ 4.5 µM)
MIC (Escherichia coli [15]): 1 µg/mL (≈ 2.25 µM)
MIC (Escherichia coli [16]): 4 µg/mL (≈ 9 µM)

Reference: ChEMBL document CHEMBL1649258, “Combined inactivation of lon and ycgE decreases multidrug susceptibility by reducing the amount of OmpF porin in Escherichia coli” (2009)
